Measurements of several laboratories.
Lines come from different studies, so protocols differ.
ABL1 F317L phosphorylated: Tyrosine-protein kinase ABL1, phosphorylated (ABL1, Homo sapiens, UniProt P00519, F317L)
ABL1 H396P non-phosphorylated: Tyrosine-protein kinase ABL1, non-phosphorylated (ABL1, Homo sapiens, UniProt P00519, H396P)
ABL1 Q252H: Tyrosine-protein kinase ABL1 (ABL1, Homo sapiens, UniProt P00519, Q252H)
ABL1 F317I phosphorylated: Tyrosine-protein kinase ABL1, phosphorylated (ABL1, Homo sapiens, UniProt P00519, F317I)
ABL1 non-phosphorylated: Tyrosine-protein kinase ABL1, non-phosphorylated (ABL1, Homo sapiens, UniProt P00519)
ABL1 T315I phosphorylated: Tyrosine-protein kinase ABL1, phosphorylated (ABL1, Homo sapiens, UniProt P00519, T315I)
ABL1 Y253F: Tyrosine-protein kinase ABL1 (ABL1, Homo sapiens, UniProt P00519, Y253F)
ABL1 H396P phosphorylated: Tyrosine-protein kinase ABL1, phosphorylated (ABL1, Homo sapiens, UniProt P00519, H396P)

Compound	target	assay	conditions	remaining binding [%]
O=C(NCCCN1CCOCC1)c1ccc(Nc2nccc(-c3cc4ccccc4s3)n2)cc1	ABL1 F317L phosphorylated	binding, competition with immobilised ligand	1 µM	75
COc1ncc2cc3ccccc3nc2c1C#N	ABL1 F317L phosphorylated	cell-free assay, competition with immobilised ligand	5 µM	86
CN([C@@H]1CCc2c(CC(=O)O)c3cc(S(C)(=O)=O)ccc3n2C1)S(=O)(=O)c1ccc(F)cc1	ABL1 H396P non-phosphorylated	cell-free assay, competition with immobilised ligand	1 µM	55
Nc1ncc2c(n1)-c1c([nH]c3ccc(C#CC4CC4)cc13)CCCC2	ABL1 H396P non-phosphorylated	binding, competition with immobilised ligand	1 µM	93
C[C@@H]1CCN(c2nccc(-c3cnn4ncccc34)n2)C1	ABL1 Q252H	binding	1 µM	81
Cc1nc(Cc2cccc(C(F)(F)F)c2)sc1-c1ccc(C(N)=O)nc1	ABL1 F317I phosphorylated	binding	1 µM	83
COc1cnc(Nc2cccc(S(N)(=O)=O)c2)nc1N1CCN(c2ccccc2)CC1	ABL1 non-phosphorylated	binding, competition with immobilised ligand	1 µM	70
CNC(=O)Nc1ccc2c(c1)[C@@]1(CC2)OC(=O)N(CC(=O)N(Cc2ccc(F)cc2)[C@@H](C)C(F)(F)F)C1=O	ABL1 T315I phosphorylated	cell-free assay, competition with immobilised ligand	1 µM	87
CN(CCCC(F)(F)F)c1nccc(-c2cnn3ncccc23)n1	ABL1 Q252H	binding	1 µM	100
O=C(Nc1c[nH]nc1C(=O)NC1CCNCC1)c1cc(F)cc(F)c1	Tyrosine-protein kinase ABL1, phosphorylated (ABL1, Homo sapiens, UniProt P00519, E255K)	binding, competition with immobilised ligand	1 µM	100
c1cncc(-c2cccc(Nc3nccc(NC4CCCCC4)n3)c2)c1	ABL1 H396P non-phosphorylated	binding, competition with immobilised ligand	10 µM	9
CN(C)c1nccc(-c2cnc3ncccn23)n1	ABL1 Y253F	binding	1 µM	41
CCN1CCN(Cc2ccc(C(=O)Nc3ccc(C)c(Oc4ccc5c(c4)CC(=O)N5)c3)cc2C(F)(F)F)CC1	ABL1 F317I phosphorylated	binding, competition with immobilised ligand	1 µM	24
C[C@@H](c1ccc(-n2cnc3c(N)ncnc32)cc1)N1CCc2nn(C)c(Cc3ccccc3)c2C1=O	ABL1 H396P non-phosphorylated	binding, competition with immobilised ligand	0.1 µM	13
Cc1cnc(Nc2ccc(C(=O)N3CCC(N4CCCC4)CC3)cc2)nc1-c1cc2ccccc2s1	ABL1 T315I phosphorylated	binding, competition with immobilised ligand	1 µM	2.1
Nc1cnc(N2CCc3cc(S(=O)(=O)Nc4c(F)cc(Cl)cc4F)cc(N4CCCC4=O)c32)nc1	ABL1 F317L phosphorylated	cell-free assay, competition with immobilised ligand	1 µM	78
O=C(c1ccc(Nc2ncc(Cl)c(-c3ccc(Cl)s3)n2)cc1)N1CCC(N2CCCC2)CC1	Tyrosine-protein kinase ABL1, phosphorylated (ABL1, Homo sapiens, UniProt P00519)	binding, competition with immobilised ligand	1 µM	4.3
CO[C@H]1CC[C@H](CNc2ccc(S(=O)(=O)NC(=O)c3ccc(N4CCN(CC5=C(c6ccc(Cl)cc6)CC(C)(C)CC5)CC4)cc3Oc3cnc4[nH]ccc4c3)cc2[N+](=O)[O-])CC1	ABL1 non-phosphorylated	cell-free assay, competition with immobilised ligand	1 µM	71
O=C(c1ccc(Nc2nccc(-c3cc4ccccc4s3)n2)cc1)N1CCC(N2CCCC2)CC1	ABL1 H396P phosphorylated	binding, competition with immobilised ligand	1 µM	13
CN(C(=O)c1ccccc1)c1cc(N(C)c2ccc3c(c2)CCc2ccc(C(=O)NCCN4CCOCC4)cc2C3=O)ccc1F	ABL1 H396P phosphorylated	cell-free assay, competition with immobilised ligand	1 µM	100
CNC(=O)[C@@H]1CC[C@@H](n2c(-c3ccc4cnccc4c3)nc3ccc(C(=O)NCc4cccc(C(N)=O)c4)cc32)C1	ABL1 F317I phosphorylated	binding, competition with immobilised ligand	1 µM	100
O=C(NS(=O)(=O)c1ccc(NCC2CCOCC2)c([N+](=O)[O-])c1)c1ccc(N2CCN(Cc3ccc(C(F)(F)F)cc3-c3ccc(Cl)cc3)CC2)cc1Oc1cnc2[nH]ccc2c1	ABL1 F317I phosphorylated	binding	1 µM	100
COc1ccnn2ncc(-c3ccnc(N(C)C)n3)c12	ABL1 Y253F	binding	1 µM	79
